Experimental data taken from PubChem BioAssay.
Records with an inconclusive call do not appear.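 The calls were made as follows, unless noted: active = inhibition over a set limit, the all-compound mean plus 3 SD, in both replicate runs; inconclusive = over that limit in just one replicate run; inactive = at or under that limit in both runs.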

How the values were obtained:
[1] = OD615 S. cerevisiae growth inhibition, permissive medium, pilot counter-assay, permissive growth control for S. cerevisiae lifespan shortening project (AID 705;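 active = growth inhibition above 25% in both replicates, a cutoff set 3 SD above the mean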); settings: OD615, 24 h, at 10 µM, hits give high values
Procedure, shortened: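 System: Engineered DeaD yeast | Buffer or medium: SC raffinose/galactose permissive medium | Incubation: Cells pre-grown 4 h, then 24 h compound exposure, 30 °C humidified | Measured by: Absorbance (optical density) at 615 nm | Read-out: Reduction in yeast growth (OD615)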

[2] = Restrictive medium S. cerevisiae growth inhibition, OD615, pilot screen of yeast lifespan reduction project, restrictive growth control (AID 706;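 active = growth inhibition above a set limit, 3 SD over mean compound inhibition, in both replicates, cut at about 43% in these data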;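 also: modified DeaD lifespan yeast strain shifted to restrictive glucose medium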); settings: OD615, 48 h, at 10 µM, hits give high values
Procedure, shortened: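 Material: modified S. cerevisiae; Medium: glucose-based CSMM-D restrictive medium; Compound dosing: one concentration, 10 µM final, 0.25% DMSO; Incubation: 48 h compound exposure at 30 °C; Measured by: OD615.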

[3] = viability gain of MRP-1-high H69AR cells under doxorubicin, pilot screen, MRP-1 activator project, CellTiter-Glo, duplicate (AID 807;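 active = viability increase at or above a cutoff of the median across tested compounds plus 3 SD, cut at about 8.5% in these data, passing the limit was not always enough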;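 also: compound pretreatment 18-22 h then 72 h combined with doxorubicin; 0% = doxorubicin alone and 100% = vehicle without doxorubicin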); settings: H69AR viability with doxorubicin, CellTiter-Glo luminescence; at 10 µM; hits give high values
[4] = growth suppression of beta-catenin knockout HCT116, pilot screen, human colon tumor cells (AID 823;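 active = cell viability at or below a set limit in both duplicate runs, the limit being the all-compound median minus 4 SD, cut at about 23% in these data, passing the limit was not always enough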;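 also: 0% = wells killed by 20 µM Hyamine and 100% = untreated DMSO cell wells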); settings: CellTiter-Glo, 60 h, at 10 µM, hits give low values
[5] = growth suppression of PTEN-deleted HCT116, pilot screen, cell-based, HCT116 clonal line, CellTiter-Glo (AID 824;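 active = viability at or below 27.92% in each of two runs, the all-compound median minus 4 SD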;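 also: 0% = 20 µM Hyamine control and 100% = vehicle cell control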); settings: 60 h, at 10 µM, hits give low values
[6] = inhibitors of the yeast RAM network, pilot screen, dse1pr::URA3 reporter, 5-FOA selection (AID 869);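 also: 0% = DMSO wells with no growth and 100% = 10 µM 1-NA-PP1 with full growth; RAM network block rescues cells from 5-FOA so hits raise OD615 growth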; settings: S. cerevisiae dse1pr::URA3 5-FOA growth, OD615, 2 d; at 10 µM; hits give high values; strain carries analog-sensitive mutant Cbk1 kinase
[7] = RAM signaling pathway blockade in yeast – S. cerevisiae, Pdr1DBD-CYC8 efflux-inhibited sensitized strain, primary screen (AID 1298;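 active = RAM network inhibition above 8.4% in each of two replicates, 3 SD over the compound average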;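 also: 0% = DMSO untreated cells without growth and 100% = 10 µM 1-NA-PP1 full growth; higher means more yeast growth rescued from 5-FOA killing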); settings: S. cerevisiae cbk1-as DSE1-URA3 strain, 5-FOA growth OD615, 2 d; at 50 µM; hits give high values

COc1ccc(-n2c3c(cc(C(=O)Nc4ccc5c(c4)C(=O)NC5=O)c2=O)C(=O)CCC3)cc1
inactive: growth inhibition [1] -7.19% | growth inhibition [2] -10.4% | viability increase [3] 0.08% | viability [4] 102% | viability [5] 102% | inhibition [6] 1.77% | RAM network inhibition [7] 3.06%

Cc1nc2sc(C(c3cccs3)N3CCN(c4ccccc4)CC3)c(O)n2n1 (stereo unspecified)
inactive: growth inhibition [1] 0.19% | growth inhibition [2] 5.34% | viability increase [3] -0.21% | viability [4] 96.5% | viability [5] 94.8% | inhibition [6] 1.19% | RAM network inhibition [7] 2.14%

O=C(NCCN1C(=O)C2C3C=CC(C3)C2C1=O)Nc1ccc(Br)cc1 (stereo unspecified)
inactive: growth inhibition [1] -9% | growth inhibition [2] 9.2% | viability increase [3] -1.13% | viability [4] 103% | viability [5] 88.3% | inhibition [6] 0.81% | RAM network inhibition [7] 0.1%

COc1ccc(N2CCN(C(=O)C3CCCN(S(=O)(=O)c4cccc5cccnc45)C3)CC2)cc1 (stereo unspecified)
inactive: growth inhibition [1] 7.46% | growth inhibition [2] -2.35% | viability increase [3] -3.75% | viability [4] 69.6% | viability [5] 68.2% | inhibition [6] 0.045% | RAM network inhibition [7] 2.71%

N#Cc1nc(COc2ccccc2)oc1N1CCCCC1
inactive: growth inhibition [1] -9.45% | growth inhibition [2] 10.3% | viability increase [3] 2.53% | viability [4] 87.5% | viability [5] 88.9% | inhibition [6] 0.495% | RAM network inhibition [7] -1.83%

C/C(=C1/SC(N2CCOCC2)=NC1=O)c1ccc(Br)cc1
inactive: growth inhibition [1] -1.67% | growth inhibition [2] 3.21% | viability increase [3] -1.99% | viability [4] 94.5% | viability [5] 101% | inhibition [6] 1.26% | RAM network inhibition [7] 0.72%

Cn1c(C(=O)N2CCN(C3CCCCC3)CC2)cc2c(=O)n(C)c3ccccc3c21
inactive: growth inhibition [1] -0.185% | growth inhibition [2] 4.76% | viability increase [3] -1.32% | viability [4] 105% | viability [5] 101% | inhibition [6] 1.2% | RAM network inhibition [7] 0.21%

N#CC1=C2SCN(c3ccc(F)cc3)CN2C(=O)CC1c1cccc(F)c1 (stereo unspecified)
inactive: growth inhibition [1] 4.17% | growth inhibition [2] 7.57% | viability increase [3] -2.71% | viability [4] 104% | viability [5] 96.7% | inhibition [6] 1.06% | RAM network inhibition [7] 7.08%

COCCCNC(=O)CN1C(=O)CSc2ncccc21
inactive: growth inhibition [1] -3.21% | growth inhibition [2] 3.79% | viability increase [3] 0.91% | viability [4] 105% | viability [5] 101% | inhibition [6] 2.06% | RAM network inhibition [7] 2.8%

Cc1ccc(-c2nc(CS(=O)CC(=O)NCc3ccccc3)c(C)o2)cc1 (stereo unspecified)
inactive: growth inhibition [1] 2.69% | growth inhibition [2] -1.83% | viability increase [3] -2.84% | viability [4] 98.2% | viability [5] 89.5% | inhibition [6] 0.175% | RAM network inhibition [7] 6.78%

Cc1cccc(-c2nc(CS(=O)CC(=O)N3CCCCC3)c(C)o2)c1 (stereo unspecified)
inactive: growth inhibition [1] -8.38% | growth inhibition [2] -15.3% | viability increase [3] -0.7% | viability [4] 101% | viability [5] 92.3% | inhibition [6] 0.205% | RAM network inhibition [7] 3.41%

CCN(CC)c1ccc(NC(=O)C2CC3CCC2C3)cc1 (stereo unspecified)
inactive: growth inhibition [1] -9.15% | growth inhibition [2] -4.45% | viability increase [3] 1.44% | viability [4] 69.6% | viability [5] 80.6% | inhibition [6] 1.14% | RAM network inhibition [7] 6.6%

CCCn1c(CNC(=O)c2cccs2)nc2ccccc21
inactive: growth inhibition [1] -9.53% | growth inhibition [2] -7.64% | viability increase [3] -1.28% | viability [4] 101% | viability [5] 103% | inhibition [6] 2.32% | RAM network inhibition [7] 2.11%

CCOC(=O)COc1ccc2cc(C(=O)OCC)c(=O)oc2c1
inactive: growth inhibition [1] -4.38% | growth inhibition [2] -13.8% | viability increase [3] -0.91% | viability [4] 103% | viability [5] 96.2% | inhibition [6] 1.7% | RAM network inhibition [7] 2%

COC(=O)CN(n1cnnc1)S(=O)(=O)c1ccccc1
inactive: growth inhibition [1] -9.75% | growth inhibition [2] -4.21% | viability increase [3] -0.13% | viability [4] 99% | viability [5] 96.9% | inhibition [6] 1.23% | RAM network inhibition [7] -0.62%

Cc1ccc(C(=O)NCc2ccc(Cl)c(Cl)c2)o1
inactive: growth inhibition [1] -3.73% | growth inhibition [2] 4.06% | viability increase [3] 0.03% | viability [4] 98% | viability [5] 98.5% | inhibition [6] 0.67% | RAM network inhibition [7] 1.28%

CCP(=O)(c1ccccc1)C(C)(C)O (stereo unspecified)
inactive: growth inhibition [1] 6.37% | growth inhibition [2] -8.84% | viability increase [3] -2.44% | viability [4] 104% | viability [5] 93.9% | inhibition [6] 1.48% | RAM network inhibition [7] -0.68%

COc1cccc(-n2c(Cc3cc(=O)[nH]c(=O)[nH]3)nnc2SCC(=O)N2CCCCC2)c1
inactive: growth inhibition [1] -2.5% | growth inhibition [2] -0.925% | viability increase [3] -1.49% | viability [4] 112% | viability [5] 96.8% | inhibition [6] 1.77% | RAM network inhibition [7] 5.28%
